Laboratory results reported in ChEMBL document CHEMBL4325864, “Discovery of new potent protein arginine methyltransferase 5 (PRMT5) inhibitors by assembly of key pharmacophores from known inhibitors” (Bioorg Med Chem Lett, 2018).
Blank lines part the entries; values can stand above or below the compound they belong to. Activity calls are given as the source filed them. No cut-off for these calls is given here.

Assays:
[1] = target: T1, PRMT5/MEP50 complex (Homo sapiens, UniProt O14744); assay: Inhibition of recombinant human N-terminal FLAG-tagged PRMT5 (2 to end residues) /human N-terminal His-tagged MEP50 (2 to end residues) expressed in HEK293F cells pretreated for 15 mins followed by substrate and [3H]-SAM addition measured after 60 mins by scintillation proximity assay; type: cell-based
T1 sequence (O14744 whole entry): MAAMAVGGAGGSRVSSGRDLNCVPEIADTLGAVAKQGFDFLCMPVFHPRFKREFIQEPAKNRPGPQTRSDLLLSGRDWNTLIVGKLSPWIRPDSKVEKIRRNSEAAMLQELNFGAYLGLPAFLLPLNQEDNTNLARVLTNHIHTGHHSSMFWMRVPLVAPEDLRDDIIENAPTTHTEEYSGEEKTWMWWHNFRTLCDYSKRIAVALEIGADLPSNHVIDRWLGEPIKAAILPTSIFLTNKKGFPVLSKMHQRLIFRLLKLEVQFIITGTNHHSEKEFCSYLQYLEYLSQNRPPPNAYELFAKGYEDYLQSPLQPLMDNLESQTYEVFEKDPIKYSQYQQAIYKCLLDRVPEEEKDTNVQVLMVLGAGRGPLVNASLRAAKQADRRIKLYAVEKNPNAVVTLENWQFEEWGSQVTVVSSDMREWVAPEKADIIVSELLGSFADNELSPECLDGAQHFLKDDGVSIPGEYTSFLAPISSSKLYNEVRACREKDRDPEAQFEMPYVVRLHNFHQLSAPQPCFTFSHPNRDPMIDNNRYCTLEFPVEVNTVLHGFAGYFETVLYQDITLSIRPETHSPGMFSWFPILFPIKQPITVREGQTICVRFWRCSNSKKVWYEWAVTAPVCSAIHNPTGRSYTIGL
T1 sequence (Q9BQA1 whole entry, further chain): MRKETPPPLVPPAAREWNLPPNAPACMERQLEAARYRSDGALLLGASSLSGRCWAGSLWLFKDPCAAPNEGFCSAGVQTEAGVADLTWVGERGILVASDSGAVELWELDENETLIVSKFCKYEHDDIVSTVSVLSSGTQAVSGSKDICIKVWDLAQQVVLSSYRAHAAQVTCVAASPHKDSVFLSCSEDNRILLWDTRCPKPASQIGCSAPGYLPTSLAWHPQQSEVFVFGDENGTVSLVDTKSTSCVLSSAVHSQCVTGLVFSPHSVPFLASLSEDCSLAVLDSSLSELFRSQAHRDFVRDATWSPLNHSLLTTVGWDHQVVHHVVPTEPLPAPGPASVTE
Method in brief: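 PRMT5 enzymatic inhibition measured by radiometric scintillation proximity assay; IC50 determined.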

[2] = target: Protein arginine N-methyltransferase 1 (Homo sapiens, UniProt Q99873); assay: Inhibition of PRMT1 (unknown origin) pretreated for 15 mins followed by substrate and [3H]-SAM addition measured after 60 mins by scintillation proximity assay
Sequence of Protein arginine N-methyltransferase 1 (Q99873 whole entry): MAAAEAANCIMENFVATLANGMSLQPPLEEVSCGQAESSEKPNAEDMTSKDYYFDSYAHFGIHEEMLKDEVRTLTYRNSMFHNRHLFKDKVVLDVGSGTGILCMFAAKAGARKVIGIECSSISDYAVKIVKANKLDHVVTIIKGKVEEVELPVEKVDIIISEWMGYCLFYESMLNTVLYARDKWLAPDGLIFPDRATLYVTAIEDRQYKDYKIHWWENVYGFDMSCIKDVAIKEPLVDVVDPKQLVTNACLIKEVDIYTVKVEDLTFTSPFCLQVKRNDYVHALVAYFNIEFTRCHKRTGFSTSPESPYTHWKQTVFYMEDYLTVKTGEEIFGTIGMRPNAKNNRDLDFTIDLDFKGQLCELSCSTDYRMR
Method in brief: (§1)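 PRMT1 and PRMT4 enzyme-inhibition assays used to assess selectivity; IC50 values determined for each enzyme.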

[3] = target: T2, Histone-arginine methyltransferase CARM1 (Homo sapiens, UniProt Q86X55); assay: Inhibition of PRMT4 (unknown origin) pretreated for 15 mins followed by substrate and [3H]-SAM addition measured after 60 mins by scintillation proximity assay; method in brief: as §1
T2 sequence (Q86X55 whole entry): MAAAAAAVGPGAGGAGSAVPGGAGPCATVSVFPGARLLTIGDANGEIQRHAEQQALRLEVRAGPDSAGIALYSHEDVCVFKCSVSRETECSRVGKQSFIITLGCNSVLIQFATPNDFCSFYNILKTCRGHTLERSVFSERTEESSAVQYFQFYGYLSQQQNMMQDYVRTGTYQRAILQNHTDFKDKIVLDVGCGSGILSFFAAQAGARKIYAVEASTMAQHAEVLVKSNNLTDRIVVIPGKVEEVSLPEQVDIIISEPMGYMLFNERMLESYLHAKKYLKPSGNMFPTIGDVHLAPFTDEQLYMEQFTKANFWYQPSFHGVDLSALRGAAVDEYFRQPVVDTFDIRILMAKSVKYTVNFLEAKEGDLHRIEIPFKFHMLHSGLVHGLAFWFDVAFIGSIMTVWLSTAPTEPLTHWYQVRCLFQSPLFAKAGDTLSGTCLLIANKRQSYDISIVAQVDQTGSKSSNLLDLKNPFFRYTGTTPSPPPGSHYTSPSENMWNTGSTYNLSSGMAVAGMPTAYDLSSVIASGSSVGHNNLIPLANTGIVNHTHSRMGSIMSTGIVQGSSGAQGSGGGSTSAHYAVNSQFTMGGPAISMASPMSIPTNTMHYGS

[4] = target: T3, Protein arginine N-methyltransferase 5 (Homo sapiens, UniProt O14744); assay: (§2) Competitive inhibition of recombinant human N-terminal FLAG-tagged PRMT5 (2 to end residues) /human N-terminal His-tagged MEP50 (2 to end residues) expressed in HEK293F cells pretreated for 15 mins followed by varying peptide substrate and fixed [3H]-SAM addition measured after 60 mins by scintillation proximity assay; type: cell-based
T3 sequence (O14744 whole entry): as the sequence (O14744 whole entry) above
Method in brief: (§3)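 Mode of inhibition: IC50 values determined by radiometric scintillation proximity assay in the presence of various concentrations of peptide substrate and SAM; experiments performed in triplicate.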

[5] = system: MV4-11; assay: Antiproliferative activity against human MV4-11 cells after 4 days by cell titer-glo luminescent cell viability assay; details: MV4-11, 96 h
[6] = system: Pfeiffer; assay: Antiproliferative activity against human Pfeiffer cells after 4 days by cell titer-glo luminescent cell viability assay; details: 96 h
[7] = system: SUD4; assay: Antiproliferative activity against human SU-DHL4 cells after 4 days by cell titer-glo luminescent cell viability assay; details: SU-DHL-4, 96 h
[8] = system: KARPAS-422; assay: Antiproliferative activity against human KARPAS422 cells after 4 days by cell titer-glo luminescent cell viability assay; details: KARPAS-422, 96 h
[9] = target: T3, Protein arginine N-methyltransferase 5; assay: Inhibition of PRMT5 in human KARPAS422 cells assessed as decrease in symmetric arginine dimethylation of SmD3 after 4 days by Western blot analysis; type: cell-based; details: in the assay text read “after 72 h” for “after 4 days”
Method in brief: (§4)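 KARPAS-422 and SU-DHL-4 cells treated across a concentration range; symmetric arginine dimethylation of SmD3 detected by Western blot with symmetric dimethyl arginine (SDMA) antibody.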

[10] = target: T3, Protein arginine N-methyltransferase 5; assay: Inhibition of PRMT5 in human SU-DHL4 cells assessed as decrease in symmetric arginine dimethylation of SmD3 after 4 days by Western blot analysis; type: cell-based; details: in the assay text read “after 72 hrs” for “after 4 days”; method in brief: as §4
[11] = system: KARPAS-422; assay: Induction of apoptosis in human KARPAS422 cells assessed as viable cells at 4 uM after 48 hrs by AnnexinV-FITC staining-based flow cytometric analysis (reference value: 91.3%); type: functional; details: KARPAS-422, 48 h, read-out: Activity
[12] = system: KARPAS-422; assay: Induction of apoptosis in human KARPAS422 cells assessed as apoptotic cells at 4 uM after 48 hrs by AnnexinV-FITC staining-based flow cytometric analysis (reference value: 4.08%); type: functional
[13] = system: KARPAS-422; assay: Induction of apoptosis in human KARPAS422 cells assessed as necrotic cells at 4 uM after 48 hrs by AnnexinV-FITC staining-based flow cytometric analysis (reference value: 3.20%); type: functional
[14] = system: KARPAS-422; assay: Induction of apoptosis in human KARPAS422 cells assessed as viable cells at 8 uM after 48 hrs by AnnexinV-FITC staining-based flow cytometric analysis (reference value: 91.3%); type: functional; details: KARPAS-422, 48 h, read-out: Activity
[15] = system: KARPAS-422; assay: Induction of apoptosis in human KARPAS422 cells assessed as apoptotic cells at 8 uM after 48 hrs by AnnexinV-FITC staining-based flow cytometric analysis (reference value: 4.08%); type: functional
[16] = system: KARPAS-422; assay: Induction of apoptosis in human KARPAS422 cells assessed as necrotic cells at 8 uM after 48 hrs by AnnexinV-FITC staining-based flow cytometric analysis (reference value: 3.20%); type: functional
[17] = system: KARPAS-422; assay: Induction of apoptosis in human KARPAS422 cells assessed as viable cells at 16 uM after 48 hrs by AnnexinV-FITC staining-based flow cytometric analysis (reference value: 91.3%); type: functional; details: KARPAS-422, 48 h, read-out: Activity
[18] = system: KARPAS-422; assay: Induction of apoptosis in human KARPAS422 cells assessed as apoptotic cells at 16 uM after 48 hrs by AnnexinV-FITC staining-based flow cytometric analysis (reference value: 4.08%); type: functional
[19] = system: KARPAS-422; assay: Induction of apoptosis in human KARPAS422 cells assessed as necrotic cells at 16 uM after 48 hrs by AnnexinV-FITC staining-based flow cytometric analysis (reference value: 3.20%); type: functional
[20] = system: KARPAS-422; assay: Cell cycle arrest in human KARPAS422 cells assessed as accumulation of cells at G1 phase at 4 uM after 48 hrs by propidium iodide staining-based flow cytometric analysis (reference value: 39.56%); type: functional
[21] = system: KARPAS-422; assay: Cell cycle arrest in human KARPAS422 cells assessed as accumulation of cells at G1 phase at 8 uM after 48 hrs by propidium iodide staining-based flow cytometric analysis (reference value: 39.56%); type: functional
[22] = system: KARPAS-422; assay: Cell cycle arrest in human KARPAS422 cells assessed as accumulation of cells at G1 phase at 16 uM after 48 hrs by propidium iodide staining-based flow cytometric analysis (reference value: 39.56%); type: functional
[23] = system: KARPAS-422; assay: Cell cycle arrest in human KARPAS422 cells assessed as accumulation of cells at G1 phase after 48 hrs by propidium iodide staining-based flow cytometric analysis; type: functional
[24] = system: KARPAS-422; assay: Induction of apoptosis in human KARPAS422 cells after 48 hrs by AnnexinV-FITC staining-based flow cytometric analysis; type: functional, cell-based
[25] = target: T1, PRMT5/MEP50 complex; assay: Binding affinity to PRMT5 (unknown origin)/MEP50 (unknown origin) by SPR assay; type: protein-complex assay
Method in brief: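 Direct binding to PRMT5 measured by surface plasmon resonance; equilibrium dissociation constant (KD) derived.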

[26] = target: T3, Protein arginine N-methyltransferase 5; assay: as §2, with “Non-competitive” for “Competitive”, “fixed” for “varying”, “varying” for “fixed”; type: cell-based; method in brief: as §3
[27] = system: KARPAS-422; assay: Cell cycle arrest in human KARPAS422 cells assessed as accumulation of cells at S phase at 4 uM after 48 hrs by propidium iodide staining-based flow cytometric analysis (reference value: 47.8%); type: functional
[28] = system: KARPAS-422; assay: Cell cycle arrest in human KARPAS422 cells assessed as accumulation of cells at S phase at 8 uM after 48 hrs by propidium iodide staining-based flow cytometric analysis (reference value: 47.8%); type: functional
[29] = system: KARPAS-422; assay: Cell cycle arrest in human KARPAS422 cells assessed as accumulation of cells at S phase at 16 uM after 48 hrs by propidium iodide staining-based flow cytometric analysis (reference value: 47.8%); type: functional
[30] = system: KARPAS-422; assay: Cell cycle arrest in human KARPAS422 cells assessed as accumulation of cells at G2/M phase at 4 uM after 48 hrs by propidium iodide staining-based flow cytometric analysis (reference value: 12.64%); type: functional
[31] = system: KARPAS-422; assay: Cell cycle arrest in human KARPAS422 cells assessed as accumulation of cells at G2/M phase at 8 uM after 48 hrs by propidium iodide staining-based flow cytometric analysis (reference value: 12.64%); type: functional
[32] = system: KARPAS-422; assay: Cell cycle arrest in human KARPAS422 cells assessed as accumulation of cells at G2/M phase at 16 uM after 48 hrs by propidium iodide staining-based flow cytometric analysis (reference value: 12.64%); type: functional
[33] = target: T3, Protein arginine N-methyltransferase 5; assay: Inhibition of full-length N-terminal FLAG-tagged PRMT5 (unknown origin) (1 to 637 residues) expressed in baculovirus infected Sf9 insect cells using histone H4 as peptide after 5 hrs in presence of [H3]AdoMet by scintillation proximity assay

SMILES: Cc1ccc(NC(=O)CCN2CCc3ccccc3C2)cc1
IC50 [1]: > 100 µM

SMILES: O=C(CCN1CCc2ccccc2C1)Nc1cccc2ncccc12
IC50 [1]: > 100 µM

SMILES: O=C(CCN1CCc2ccccc2C1)Nc1ccc(Oc2ccccc2)cc1
IC50 [1]: > 100 µM

SMILES: COC(=O)c1cc(F)c(F)cc1NC(=O)CCN1CCc2ccccc2C1
IC50 [1]: > 100 µM

SMILES: Nc1ncnc2c1ncn2[C@@H]1O[C@H](C[C@@H](N)CC[C@H](N)C(=O)O)[C@@H](O)[C@H]1O [SINEFUNGIN]
IC50 [33]: 8.6 µM

SMILES: O=C(CCN1CCc2ccccc2C1)Nc1cccc2ccccc12
IC50 [1]: > 100 µM

SMILES: COc1ccc(NC(=O)CCN2CCc3ccccc3C2)cc1
IC50 [1]: > 100 µM

More lines, main results first:

IC50 [1]: 25.6 µM
SMILES: N#Cc1ccccc1NC(=O)CCN1CCc2ccccc2C1

IC50 [1]: 60 µM
SMILES: COC(=O)c1ccccc1NC(=O)CN1CCc2ccccc2C1

IC50 [1]: 45.9 µM
SMILES: O=C(CCN1CCc2ccccc2C1)Nc1cccc(F)c1

IC50 [1]: 51.9 µM
SMILES: CC(=O)c1cccc(NC(=O)CCN2CCc3ccccc3C2)c1

IC50 [1]: 2.71 µM
IC50 [2]: > 200 µM
IC50 [3]: > 200 µM
inhibition [4]: Active
IC50 [5]: 12.5 µM
IC50 [8]: 9.1 µM
inhibition [9]: Dose-dependent effect
inhibition [10]: inactive
Kd [25]: 10.8 µM
inhibition [26]: Active
SMILES: N#Cc1c(Br)cccc1NC(=O)CCN1CCc2ccccc2C1
IC50 [6]: 11.1 µM
IC50 [7]: 16.4 µM
viability at 4 µM [11]: 90.5%
Activity [12]: 4.66%
Activity [13]: 2.35%
viability at 8 µM [14]: 88.1%
Activity [15]: 7.89%
Activity [16]: 2.93%
viability at 16 µM [17]: 66.3%
Activity [18]: 23.1%
Activity [19]: 8.76%
Activity [20]: 44.75%
Activity [21]: 50.53%
Activity [22]: 54.34%
Activity [23]: Dose-dependent effect
Activity [24]: Dose-dependent effect
Activity [27]: 41.52%
Activity [28]: 37.72%
Activity [29]: 36.18%
Activity [30]: 13.73%
Activity [31]: 11.75%
Activity [32]: 9.48%

IC50 [1]: 69.9 µM
SMILES: O=C(CCN1CCc2ccccc2C1)Nc1nccc(C(F)(F)F)n1

IC50 [1]: 18.1 µM
SMILES: O=C(CCN1CCc2ccccc2C1)Nc1cccc(Br)c1
